Results from different studies.
Each line is one published result; the experiments were not run side by side.
Cell line: CCRF-CEM
Observed: cell growth or viability

| SMILES | assay | setting | endpoint | result |
| --- | --- | --- | --- | --- |
| COc1ccc(C(=O)/C=C/c2ccc3ccccc3c2)cc1S(N)(=O)=O | SRB | 48 h | GI50 | 2600 nM |
| COc1cccc(Oc2ccccc2NC(=O)CNC(=O)c2cccc3ccccc23)c1 | SRB | 48 h | GI50 | 363 nM |
| COc1ccc(-c2cn(-c3cc(=O)oc4ccc(Br)cc34)nn2)cc1 | – | 48 h | CC50 | 9800 nM |
| O=C(CN1C(=O)SC(=Cc2ccccn2)C1=O)Nc1nc2ccccc2s1 | MTT | 48 h | CC50 | 11900 nM |
| O=C1C(=Cc2ccc(Cl)c(Cl)c2)CN(C(=O)C(Cl)Cl)CC1=Cc1ccc(Cl)c(Cl)c1 | imaging | 24 h | CC50 | 93.2 nM |
| COc1cc(-c2cn(-c3cc(=O)oc4ccc(Cl)cc34)nn2)cc(OC)c1OC | – | 48 h | CC50 | 37200 nM |
| COc1ccc(C(=O)/C=C/c2cccc(Cl)c2Cl)cc1S(N)(=O)=O | SRB | 10 µM | inhibition | 99% |
| O=C1C(=Cc2ccc(F)c(F)c2)CN(C(=O)C(Cl)Cl)CC1=Cc1ccc(F)c(F)c1 | imaging | 24 h | CC50 | 99.3 nM |
